pIC50: −log10 of the molar value. Where a name gives a salt, the structure may show the parent alone.
Assays:
Ferriprotoporphyrin IX [1] = test system: Ferriprotoporphyrin IX
Ferriprotoporphyrin IX [2] = test system: Ferriprotoporphyrin IX; remark: listed apart in the source
CHO = experiment: In vitro cytotoxicity against CHO cells was determined using MTT colorimetric assay; type: functional, cell-based; conditions: Cricetulus griseus
Procedure, shortened: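 Chinese hamster ovary cells; MTT colorimetric read-out. Compounds dissolved as 2 mg/mL stocks in water, then diluted in medium as six serial 10-fold dilutions, final 100 µg/mL to 1 ng/mL. Emetine dihydrochloride as positive control. IC50 from nonlinear dose–response curve fitting; mean ± standard deviation of two independent experiments, each in triplicate.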

Compound	Log K (Ferriprotoporphyrin IX [1])	Log K (Ferriprotoporphyrin IX [2])	also measured
c1ccc(-c2ccccn2)nc1	No association		
O=[N+]([O-])c1cc2cccnc2c2ncccc12		2.88	
CC[C@H]1CN2CCc3cc(OC)c(OC)cc3[C@@H]2C[C@@H]1C[C@H]1NCCc2cc(OC)c(OC)cc21 [EMETINE HYDROCHLORIDE]			pIC50 (CHO): 6.86
Cc1ccnc2c1ccc1cccnc12		3.22	
O=C(NC(=S)N(CCO)CCO)c1ccccc1	No association		
Cc1cc2cccnc2c2ncccc12		2.93	
Clc1cc2cccnc2c2ncccc12		3.01	
Cc1ccnc(-c2cc(C)ccn2)c1	No association		
Cc1cnc2c(ccc3c(C)c(C)cnc32)c1C		3.32	
CCN(CC)CCN(CCN(CC)CC)C(=S)NC(=O)c1ccccc1		1.93	
